Experimental findings from ChEMBL document CHEMBL4145477, “Inhibitor of the human telomerase reverse trancriptase (hTERT) gene promoter induces cell apoptosis via a mitochondrial-dependent pathway” (Eur J Med Chem, 2018) are described below.

A short description of data set [1]: (§1) Inhibition of human TERT promoter activity expressed in human HeLa cells after 24 hrs by luciferase reporter gene assay. The data set is classed as cell-based. An outline of the steps:
(§2)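 HeLa cells co-transfected with hTERT promoter–luciferase (P-3996) or pGL2 vector plus pCMV-β-gal. Replated at 5×10^3/well, then treated 24 h in DMEM with 3% FBS at 1–16 µM. Luciferase normalized to β-galactosidase and expressed as fold of 0.1% DMSO control. Three repeats.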
(A reporter such as luciferase makes a cellular process visible.)

Data set [2] relates to HeLa. The data set can be described thus: Antiproliferative activity against human HeLa cells at 5 uM by MTT assay. It is filed as functional, cell-based. To be noted: TDE = time-dependent effect. The procedure, abridged:
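HeLa cells seeded 5,000/well in triplicate, exposed to 5 µM for 24 or 48 h. MTT added at 0.5 mg/ml final for 4 h at 37 °C in the dark. Formazan dissolved in DMSO and read at 570 nm. Three independent experiments.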
On the technique in general: Tetrazolium assays rely on reduction of a dye to a coloured formazan, in cell work by metabolically active cells.

Another data set has as its system L02. Kind of data set: Antiproliferative activity against human LO2 cells at 1 to 16 uM after 48 hrs by MTT assay. It is filed as cell-based. To be noted: l02, 48 h. An outline of the steps:
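L02 cells given 1, 2, 4, 8 and 16 µM for 48 h. Seeded 5,000/well in triplicate. MTT 0.5 mg/ml final, 4 h at 37 °C in the dark, DMSO solubilization, absorbance at 570 nm. Three independent experiments. IC50 from probit regression of relative absorbance.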

In data set [3] the test system is HeLa. The data set can be described thus: Inhibition of TERT promoter activity in human HeLa cells assessed as decrease in relative length of telomeres treated up to 22 generations by Q-PCR analysis. It is filed as cell-based. The procedure, abridged: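 HeLa cells cultured with compound or DMSO for 22 generations. Telomere length measured by qPCR as telomere/36B4 single-copy gene (T/S) ratio relative to a reference DNA. Samples run in duplicate, threshold 0.5.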

For data set [4], the system named is HeLa. Kind of data set: Inhibition of colony formation in human HeLa cells at 5 uM after 3 weeks. The data set is classed as functional, cell-based. An outline of the steps:
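HeLa cells treated with 5 µM and grown 3 weeks. Colonies photographed and colony-formation efficiency quantified.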

In data set [5] the test system is HeLa. The data set can be described thus: Induction of apoptosis in human HeLa cells assessed as chromatin condensation at 5 uM after 48 hrs by DAPI staining-based fluorescence microscopic analysis. The data set is classed as functional, cell-based. An outline of the steps:
(§3)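 Cells fixed in 5% paraformaldehyde and permeabilized with 0.1% Triton X-100 in PBS. Stained 10 min with DAPI (1 µg/mL) and examined by fluorescence microscopy. Nuclei with chromatin condensation and fragmentation scored apoptotic.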

In data set [6] the test system is HeLa. Kind of data set: Induction of apoptosis in human HeLa cells assessed as cell shrinkage at 5 uM after 48 hrs by DAPI staining-based fluorescence microscopic analysis. It is filed as functional. The procedure, abridged: as §3
For data set [7], the system named is HeLa. The data set can be described thus: Induction of apoptosis in human HeLa cells assessed as increase in cleaved caspase-3 levels at 5 uM after 24 hrs by Western blot analysis. The data set is classed as functional, cell-based. The procedure, abridged: (§4)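 Treated cells lysed in ice-cold Tris-HCl pH 7.5/NaCl/NP-40 buffer with protease inhibitors. Equal protein separated by SDS-PAGE and transferred to nitrocellulose. Blocked in 5% milk in PBST, primary antibodies overnight at 4 °C, secondary 1 h at room temperature, infrared imaging. β-actin probed alongside.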
For orientation: In western blotting, separated proteins are transferred to a membrane and probed.

Data set [8] has as its system HeLa. Kind of data set: Induction of apoptosis in human HeLa cells assessed as increase in cleaved caspase-9 levels at 5 uM after 24 hrs by Western blot analysis. The data set is classed as functional, cell-based. The procedure, abridged: as §4
Data set [9] relates to HeLa. The data set can be described thus: Induction of apoptosis in human HeLa cells assessed as decrease in Bcl-2 levels at 5 uM after 24 hrs by Western blot analysis. It is filed as functional, cell-based. An outline of the steps: as §4
For data set [10], the system named is HeLa. Kind of data set: Induction of apoptosis in human HeLa cells assessed as increase in Bax levels at 5 uM after 24 hrs by Western blot analysis. It is filed as functional, cell-based. An outline of the steps: as §4
The subject of data set [11] is HeLa. Kind of data set: Induction of apoptosis in human HeLa cells assessed as viable cells at 5 uM after 48 hrs by Annexin V-FITC/propidium iodide staining-based flow cytometric analysis (reference value: 74%). The data set is classed as functional. The settings on record: read-out: Activity.
Data set [12] deals with HeLa. Kind of data set: Induction of apoptosis in human HeLa cells assessed as early apoptotic cells at 5 uM after 48 hrs by Annexin V-FITC/propidium iodide staining-based flow cytometric analysis (reference value: 9.5%). It is filed as functional.
For data set [13], the system named is HeLa. Kind of data set: Induction of apoptosis in human HeLa cells assessed as late apoptotic cells at 5 uM after 48 hrs by Annexin V-FITC/propidium iodide staining-based flow cytometric analysis (reference value: 15%). It is filed as functional.
For data set [14], the system named is HeLa. The data set can be described thus: Induction of apoptosis in human HeLa cells assessed as necrotic cells at 5 uM after 48 hrs by Annexin V-FITC/propidium iodide staining-based flow cytometric analysis (reference value: 1.5%). It is filed as functional.
For data set [15], the system named is HeLa. Described as §1. It is filed as cell-based. An outline of the steps:
as §2

Calls of active or inactive are those of the source.

With `O=C1/C(=N\O)c2c(Br)cccc2N1Cc1ccc(Cl)cc1`, the EC50 (as a rule, the concentration that produces a half-maximal response) in data set [1] is 6 µM.
`O=C1/C(=N\O)c2c(-c3ccc(C(F)(F)F)cc3)cccc2N1Cc1ccc(Cl)cc1`: the Activity result is “Tde” in the data set on HeLa [2]; “Non-Toxic” in the data set on L02; 30.6% with HeLa [12]; 29.1% in the data set with HeLa [13]; 2.2% with HeLa [14]. This compound displayed an EC50 in data set [1] of 5 µM. The inhibition entry in the data set with HeLa [3] and in the data set on HeLa [4] was “Active” throughout. Further, the outcome in the data set with HeLa [5], with HeLa [6], with HeLa [7], with HeLa [8], with HeLa [9] and with HeLa [10] was Active. For the same compound, the viability at 5 µM in the data set on HeLa [11] came to 38%.
As for `COc1ccc(-c2cccc3c2/C(=N/O)C(=O)N3Cc2ccc(Cl)cc2)cc1`, the EC50 in data set [1] is 12 µM.
In turn, `O=C1/C(=N\O)c2c(I)cccc2N1Cc1ccc(Cl)cc1` displayed an EC50 in data set [1] of 14 µM. Further, the inhibition result in the data set with HeLa [15] is “Dose-dependent effect”.
In turn, `O=C1/C(=N\O)c2c(Cl)cccc2N1Cc1ccc(Cl)cc1` yielded an EC50 in data set [1] of 13 µM.
